Bounds are passed on as bounds.

A short description of experiment [1]: Inhibition of human N terminal deleted DNA polymerase lambda Del-1 mutant. The gist of the method:
(§1)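 Dose-response was run on 0.05 U of full-length (residues 1–575), del-1 (133–575) or del-2 (245–575) human pol λ. Compound in DMSO was preincubated 10 min at 0 °C, then the reaction ran 60 min at 37 °C with poly(dA)/oligo(dT)12-18 and dTTP. Activity relative to the no-compound control; means ± SEM of three independent experiments.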

The target of a further experiment is DNA polymerase beta (Homo sapiens, UniProt P06746). Nature of the experiment: Inhibition of human DNA polymerase beta.
The target in a further experiment is T1, DNA polymerase lambda (Homo sapiens, UniProt Q9UGP5).
T1 sequence (Q9UGP5 whole entry): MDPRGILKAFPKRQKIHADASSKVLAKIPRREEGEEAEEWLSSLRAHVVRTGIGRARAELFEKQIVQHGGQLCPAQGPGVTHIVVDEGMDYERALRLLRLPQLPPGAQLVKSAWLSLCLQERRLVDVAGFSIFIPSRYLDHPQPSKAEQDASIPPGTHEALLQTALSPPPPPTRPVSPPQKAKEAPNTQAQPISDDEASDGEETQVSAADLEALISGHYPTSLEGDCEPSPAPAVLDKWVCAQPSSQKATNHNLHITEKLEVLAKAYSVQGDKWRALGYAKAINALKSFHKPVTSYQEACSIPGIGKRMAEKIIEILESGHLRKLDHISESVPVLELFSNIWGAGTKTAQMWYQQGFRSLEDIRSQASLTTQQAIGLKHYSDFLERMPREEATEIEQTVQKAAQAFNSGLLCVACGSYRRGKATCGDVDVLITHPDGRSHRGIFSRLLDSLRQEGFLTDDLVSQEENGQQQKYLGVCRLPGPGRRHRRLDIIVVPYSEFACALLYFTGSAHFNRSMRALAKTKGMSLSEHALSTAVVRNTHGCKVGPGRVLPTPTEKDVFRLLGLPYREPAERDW
Nature of the experiment: Inhibition of human DNA polymerase lambda. The gist of the method:
as §1

The nature of experiment [2]: Inhibition of human N terminal deleted DNA polymerase lambda Del-2 mutant. The essentials:
as §1

As for `C/C(=C\CC[C@H](C)C(=O)O)[C@H]1CC[C@H](C(=O)O)CC1` [HYMENOIC ACID], the IC50 (commonly the concentration that inhibits the measured activity by half) in experiment [1] is more than 200 µM; on DNA polymerase beta, more than 200 µM; at DNA polymerase lambda, 91.7 µM; in experiment [2] it was more than 200 µM.

These data come from ChEMBL document CHEMBL1157184, “Hymenoic acid, a novel specific inhibitor of human DNA polymerase lambda from a fungus of Hymenochaetaceae sp” (Bioorg Med Chem, 2008).
